For test [1], the system named is MT4. As to the kind of experiment: Inhibitory activity against HIV-1 in MT-4 cell culture. Particulars: Homo sapiens. The test is classed as functional, cell-based. The method, boiled down:
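MT-4 cells at about 200000-300000 cells/mL infected with HIV-1 (IIIB) and incubated with serial compound dilutions for 5 days at 37 °C. Viable cells were counted by trypan blue exclusion.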

In test [2] the test system is CCRF-CEM. As to the kind of experiment: Inhibitory activity against HIV-2 in CEM cell culture. In kind it is functional, cell-based. Particulars: Homo sapiens.
Test [3] concerns MT4. As to the kind of experiment: Inhibitory activity against HIV-2 in MT-4 cell culture. In kind it is functional, cell-based. As to conditions: Homo sapiens.
Test [4] relates to CCRF-CEM. As to the kind of experiment: Inhibitory activity against HIV-1 in CEM cell culture. The test is classed as functional, cell-based. As to conditions: Homo sapiens. In a few lines: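 CEM cells at about 200000-300000 cells/mL infected with HIV-1 (IIIB), then added to serial dilutions of compound. After 4 days at 37 °C, syncytium formation was scored by microscopy.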

The target of test [5] is Human immunodeficiency virus type 1 reverse transcriptase (Human immunodeficiency virus 1, UniProt Q72547, E138K). The test can be described thus: Inhibitory activity against E138K mutant reverse transcriptase.
The target of test [6] is Human immunodeficiency virus type 1 reverse transcriptase (Human immunodeficiency virus 1, UniProt Q72547). The test can be described thus: Inhibitory activity against wild-type HIV-1 reverse transcriptase.
Test [7] deals with Human immunodeficiency virus type 1 reverse transcriptase (Human immunodeficiency virus 1, UniProt Q72547, R172A). As to the kind of experiment: Inhibitory activity against R172A mutant reverse transcriptase.

The structures appear in SMILES notation. pEC50, pIC50: −log10 of the molar value.

One may read the pEC50 as −log10 of the EC50, conventionally taken in molar units. Higher therefore signals a small EC50. As for `Cc1cn([C@@H]2O[C@H](CO[Si](C)(C)C(C)(C)C)[C@@]3(OS(=O)(=O)C=C3N)[C@H]2O[Si](C)(C)C(C)(C)C)c(=O)n(CCCO)c1=O`, the pEC50 with MT4 [1] is 7.52; in the test on CCRF-CEM [2], less than 5.70; with MT4 [3], less than 5.70; with CCRF-CEM [4], 8.00.
Regarding `CC1=CNC(=O)N([C@@H]2O[C@H](CO[Si](C)(C)C(C)(C)C)[C@@]3(OS(=O)(=O)C=C3N)[C@H]2O[Si](C)(C)C(C)(C)C)C1`, the pEC50 in the test with MT4 [1] is 6.64; with CCRF-CEM [2] it was less than 5.00; in the test on MT4 [3] it was less than 5.00; with CCRF-CEM [4], 6.92.
For `Cc1cn([C@@H]2O[C@H](CO[Si](C)(C)C(C)(C)C)[C@@]3(OS(=O)(=O)C=C3N)[C@H]2O[Si](C)(C)C(C)(C)C)c(=O)[nH]c1=S`, the negative-log EC50 (pEC50) with MT4 [1] was 6.77; in the test with CCRF-CEM [2] it was less than 5.70; in the test with MT4 [3], less than 5.00; with CCRF-CEM [4], 6.77.
The pIC50 is −log10 of the IC50, conventionally taken in molar units. Read a low pIC50 as a large IC50. With `CC(C)=CCOc1cc(NC(=S)c2ccoc2C)ccc1Cl` [UC 781], the pIC50 is 6.65 in test [5], 7.62 in test [6] and 7.68 in test [7].
As to `CC1=CN([C@@H]2O[C@H](CO[Si](C)(C)C(C)(C)C)[C@@]3(OS(=O)(=O)C=C3N)[C@H]2O[Si](C)(C)C(C)(C)C)C(=O)NC1`, the negative-log EC50 (pEC50) in the test on MT4 [1] was 6.70; in the test with CCRF-CEM [2], less than 5.70; in the test on MT4 [3], less than 5.00; with CCRF-CEM [4], 7.00.
For the molecule `Cc1cn([C@@H]2O[C@H](CO[Si](C)(C)C(C)(C)C)C3(OS(=O)(=O)C=C3N)[C@H]2O[Si](C)(C)C(C)(C)C)c(=O)[nH]c1=O` (stereo partly drawn), the pIC50 is less than 3.07 in test [5], 5.21 in test [6] and 6.20 in test [7]. The pEC50 with CCRF-CEM [2] and in the test on MT4 [3] was less than 4.70 each time.
Turning to `Cc1cn([C@@H]2O[C@H](CO[Si](C)(C)C(C)(C)C)[C@@]3(OS(=O)(=O)C=C3N)[C@H]2O[Si](C)(C)C(C)(C)C)c(=O)n(C)c1=O`, the negative-log EC50 (pEC50) is 7.30 in the test with MT4 [1], less than 3.70 in the test on CCRF-CEM [2], less than 3.70 with MT4 [3] and 7.22 in the test with CCRF-CEM [4].

(Values after ChEMBL document CHEMBL1134768, “Identification of a putative binding site for [2',5'-bis-O-(tert-butyldimethylsilyl)-beta-D-ribofuranosyl]-3'-spiro-5''-(4''-amino-1'',2''-oxathiole-2'',2''-dioxide)thymine (TSAO) derivatives at the p51-p66 interface of HIV-1 reverse transcriptase” (J Med Chem, 2001).)
